The results in this text go back to ChEMBL document CHEMBL1124738, “Novel 21-aminosteroids that inhibit iron-dependent lipid peroxidation and protect against central nervous system trauma” (J Med Chem, 1990).

Common to all, as to type: functional
Experiment [1] deals with Mus musculus. In words: Percent increase in KCN lethality (cytotoxic hypoxia) model against male CF-1 mice at a dose 30 mg/kg administered intravenously. The following applies: route intravenous.
The species named for experiment [2] is Mus musculus. In words: Lowest effective dose in a mouse head injury model was reported. In a few lines: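 Unanesthetized male CF-1 mice, 16–22 g; concussive head injury by weight drop (900 g cm for 16–20 g mice, 950 g cm for 20–22 g). Vehicle or compound given blindly as iv bolus 3–5 min post-injury; vehicle 0.05 N HCl or 0.5% Tween 80. Four groups of 20 per trial (vehicle plus three doses). Grip test on suspended taut string at 1 h; group score as mean time on string.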

The species named for experiment [3] is Rattus norvegicus. Nature of the experiment: Ability to inhibit iron-dependent lipid peroxidation in rat brain homogenate using MDA (malondialdehyde) formation assay at 300 uM.
Experiment [4] has as its system Mus musculus. In words: Percent increase in KCN lethality (cytotoxic hypoxia) model against male CF-1 mice at a dose 100 mg/kg administered intravenously. The following applies: route intravenous.
Experiment [5] is filed under the species Rattus norvegicus. In words: Ability to inhibit iron-dependent lipid peroxidation in rat brain homogenate using MDA (malondialdehyde) formation assay. In a few lines:
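Incubations at 37 °C contain 20% ethanol and compound up to 300 μM, and are started with 200 μM Fe2+. They are stopped after 20 min with ice-cold 12.5% TCA in 0.8 N HCl. Readout is TBAR formation, reported as IC50 or % inhibition at 300 μM.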

Experiment [6] concerns Mus musculus. Nature of the experiment: Evaluated in a potassium cyanide lethality (cytotoxic hypoxia) model against male CF-1 mice at 100 mg/kg administered intravenously. The following applies: route intravenous.
Experiment [7] has as its system Mus musculus. In words: Evaluated in a potassium cyanide lethality (cytotoxic hypoxia) model against male CF-1 mice at a dose 30 mg/kg administered intravenously. Particulars: route intravenous.

pIC50: −log10 of the molar value.

Consider `C[C@H]1C[C@@H]2[C@H]([C@@H](O)C[C@@]3(C)[C@H]2CC[C@]3(O)C(=O)COC(=O)CCC(=O)[O-])[C@@]2(C)C=CC(=O)C=C12.[Na+]` [METHYLPREDNISOLONE SODIUM SUCCINATE], for which the entries for the “Increase in LD50” value in experiment [1] and in experiment [4] were 0% and 20%, respectively. Further, the Lowest effective dose in experiment [2] was 15 mg/kg. In experiment [3], this molecule came in with an inhibition of 0%.

`C[C@]12CCC(=O)C=C1CCC1C2[C@H](O)C[C@@]2(C)C1CC[C@]2(O)C(=O)CN1CCN(c2ccccn2)CC1` (some centres undefined) returned an inhibition in experiment [3] of 20%.

Regarding `C[C@]12CCC(=O)C=C1CCC1C2C(=O)C[C@@]2(C)C1CC[C@]2(O)C(=O)CN1CCN(c2ccccn2)CC1` (some centres undefined), in experiment [3], the inhibition was 3%.

Take `CCN(CC)c1ccc(N2CCN(CC(=O)[C@H]3[C@H](C)CC4C5CCC6=CC(=O)C=C[C@]6(C)C5=CC[C@@]43C)CC2)nc1N(CC)CC.O=C(O)/C=C/C(=O)O` (some centres undefined): the “Increase in LD50” value in experiment [1] is 15%; in experiment [4] it was 46%. Also, the Lowest effective dose in experiment [2] worked out at 0.003 mg/kg. The same molecule showed a pIC50 in experiment [5] of 5.52.

As to `C[C@]12CCC(=O)C=C1CCC1C2=CC[C@@]2(C)C1CC[C@]2(O)C(=O)CN1CCN(c2cc(N3CCCC3)nc(N3CCCC3)n2)CC1.O=C(O)/C=C/C(=O)O` (some centres undefined), the “Increase in LD50” value is 33% in experiment [6] and 0% in experiment [7]. Further, in experiment [2], the Lowest effective dose is 1 mg/kg. In experiment [3], this molecule gave an inhibition of 25%.

For the molecule `C[C@@H]1C[C@H]2[C@@H]3CCC4=CC(=O)C=C[C@]4(C)C3=CC[C@]2(C)[C@H]1C(=O)CN1CCN(c2cc(N3CCCC3)nc(N3CCCC3)n2)CC1` [TIRILAZAD], the “Increase in LD50” value in experiment [1] is 14%; in experiment [4], 20%. The Lowest effective dose in experiment [2] was 0.003 mg/kg. The molecule also gave a pIC50 in experiment [5] of 4.74.

Take `C[C@]12CCC(=O)C=C1CCC1C2=CC[C@@]2(C)C1CC[C@]2(O)C(=O)CN1CCN(c2cccc(N3CCCC3)n2)CC1` (some centres undefined): in experiment [5], the pIC50 is 4.24.

In turn, `Cc1c(C)c2c(c(C)c1O)CC[C@@](C)(CCC[C@H](C)CCC[C@H](C)CCCC(C)C)O2` [ALPHA-TOCOPHEROL] gave a pIC50 in experiment [5] of 4.52. This pIC50 lies 0.28 log units higher than the previous one.

In experiment [2], `C[C@@H]1CC2C3CCC4=CC(=O)C=C[C@]4(C)C3=CC[C@]2(C)[C@H]1C(=O)CN1CCN(c2ccccn2)CC1` (some centres undefined) displayed a Lowest effective dose of 10 mg/kg. The molecule also returned an inhibition in experiment [3] of 4%.

`C[C@]12CCC(=O)C=C1CCC1C2=CC[C@@]2(C)C1CC[C@]2(O)C(=O)CN1CCN(CCO)CC1` (some centres undefined) came in with an inhibition in experiment [3] of 0%.

For `C[C@]12CCC(=O)C=C1CC[C@@H]1[C@@H]2CC[C@@]2(C)[C@H]1CC[C@]2(O)C(=O)CN1CCN(c2ccccn2)CC1`, in experiment [3], the inhibition was 26%.

In the case of `CC(=O)N(O)CCCCCNC(=O)CCC(=O)N(O)CCCCCNC(=O)CCC(=O)N(O)CCCCCN` [DEFEROXAMINE], the pIC50 in experiment [5] was 3.95.

`COc1ccccc1N1CCN(CC(=O)[C@@]2(O)CCC3C4CCC5=CC(=O)CC[C@]5(C)C4=CC[C@@]32C)CC1` (some centres undefined) registered an inhibition in experiment [3] of 37%.

As for `C[C@]12CCC(O)CC1CC[C@@H]1[C@@H]2C(=O)C[C@@]2(C)[C@H]1CC[C@]2(O)C(=O)CN1CCN(c2ccccn2)CC1` (some centres undefined), the inhibition in experiment [3] turned out to be 3%.

The molecule `C[C@]12CCC(=O)C=C1CCC1C2=CC[C@@]2(C)C1CC[C@]2(O)C(=O)CN1CCN(Cc2ncccc2O)CC1` (some centres undefined) returned an inhibition in experiment [3] of 5%.

Turning to `CCNc1cccnc1N1CCN(CC(=O)[C@H]2[C@H](C)CC3C4CCC5=CC(=O)C=C[C@]5(C)C4=CC[C@@]32C)CC1.O=C(O)/C=C/C(=O)O` (some centres undefined), in experiment [2], the Lowest effective dose is 0.03 mg/kg. Also, in experiment [5], the pIC50 is 4.82.

In experiment [3], `C[C@]12C=CC(=O)C=C1CCC1C2[C@H](O)C[C@@]2(C)C1CC[C@]2(O)C(=O)CN1CCN(c2ccccn2)CC1` (some centres undefined) came in with an inhibition of 0%.

In the case of `C[C@]12CC(=O)[C@H]3[C@@H](CCC4=CC(=O)CC[C@@]43C)[C@@H]1CC[C@@H]2C(=O)CN1CCN(c2ccccn2)CC1`, in experiment [3], the inhibition is 14%.

Consider `C[C@]12CC[C@H]3[C@@H](CCC4=CC(=O)CC[C@@]43C)[C@@H]1CC[C@@H]2C(=O)CN1CCN(c2ccccn2)CC1`, for which the inhibition in experiment [3] was 9%.

Consider `C[C@]12CCC(=O)C=C1CCC1C2=CC[C@@]2(C)C1CC[C@]2(O)C(=O)CN1CCN(c2ccccn2)CC1` (some centres undefined), for which, in experiment [2], the Lowest effective dose amounted to 10 mg/kg. In experiment [3], this molecule had an inhibition of 23%.

For the molecule `C[C@@H]1C[C@H]2[C@@H]3CCC4CC(=O)CC[C@]4(C)C3=CC[C@]2(C)[C@@]1(O)C(=O)CN1CCN(c2ccccn2)CC1` (some centres undefined), the inhibition in experiment [3] was 31%.

As to `C[C@]12CCC(=O)C=C1CCC1C2=CC[C@@]2(C)C1CC[C@]2(O)C(=O)CN1CCNCC1` (some centres undefined), the inhibition in experiment [3] worked out at 15%.

As for `C[C@H]1CC2C([C@@H](O)C[C@@]3(C)C2CC[C@]3(O)C(=O)CN2CCN(c3ccccn3)CC2)[C@@]2(C)C=CC(=O)C=C12` (some centres undefined), the inhibition in experiment [3] was found to be 0%.

Molecule `COc1cccc(N2CCN(CC(=O)[C@@]3(O)CCC4C5CCC6=CC(=O)CC[C@]6(C)C5=CC[C@@]43C)CC2)n1` (some centres undefined) had a pIC50 in experiment [5] of 4.00.
